Measured values as given in ChEMBL document CHEMBL4190191, “Cyclic Diarylheptanoids from Corylus avellana Green Leafy Covers: Determination of Their Absolute Configurations and Evaluation of Their Antioxidant and Antimicrobial Activities” (J Nat Prod, 2017).
The source made the active and inactive calls. No cut-off for these calls is given here.

Tests used:
[1] = tested on: A549; experiment: Cytotoxicity against human A549 cells at 10 to 100 uM by MTT assay; type: cell-based; settings: a549, 100 µM
How it was run: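 A549 human lung adenocarcinoma cells were kept in DMEM with 10% FBS, 1% penicillin/streptomycin and 2 mM L-glutamine, at 37 °C under 5% CO2. Viability was measured by MTT assay after exposure to 10–100 μM.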

[2] = tested on: Bacillus cereus; experiment: Antimicrobial activity against Bacillus cereus DSM 4384 assessed as growth inhibition at 40 ug per disc after 24 to 48 hrs (reference value: 0 millimeter); type: functional; settings: read-out: DIZ
[3] = tested on: Plasma; experiment: Antioxidant activity in human plasma assessed as inhibition of H2O2-induced lipid peroxidation at 10 uM after 30 mins by TBARS assay relative to control; type: functional, cell-free
How it was run: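 Fresh plasma from medication-free donors was incubated for 30 min at 37 °C with compound (0.1–100 μM) plus 2 mM H2O2. Lipid peroxidation was quantified as TBARS. Data are from 5–9 independent experiments, as mean ± SD.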

[4] = Cytotoxicity against human DeFew cells at 10 to 100 uM by MTT assay; type: cell-based
How it was run: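 DeFew human B-lymphoma cells were maintained in RPMI 1640 with 10% FBS, 1% penicillin/streptomycin and 2 mM L-glutamine, in humidified 5% CO2 at 37 °C. Cells were exposed to 10–100 μM, and viability was read by MTT.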

[5] = tested on: Plasma; experiment: Antioxidant activity in human plasma assessed as inhibition of H2O2/Fe2+-induced lipid peroxidation at 10 uM after 30 mins by TBARS assay relative to control; type: functional, cell-free
How it was run: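 Human donor plasma was incubated for 30 min at 37 °C with compound at 10 μM plus 4.7 mM H2O2, 3.8 mM […] and 2.5 mM EDTA. Peroxidation was read as TBARS concentration.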

[6] = tested on: Pseudomonas aeruginosa; experiment: Antimicrobial activity against Pseudomonas aeruginosa DSM 50071 assessed as growth inhibition at 40 ug per disc after 24 to 48 hrs (reference value: 0 millimeter); type: functional; settings: read-out: DIZ
[7] = tested on: Escherichia coli; experiment: Antimicrobial activity against Escherichia coli DSM 8579 assessed as growth inhibition at 40 ug per disc after 24 to 48 hrs (reference value: 0 millimeter); type: functional; settings: read-out: DIZ
[8] = tested on: Staphylococcus aureus; experiment: Antimicrobial activity against Staphylococcus aureus DSM 25923 assessed as growth inhibition at 40 ug per disc after 24 to 48 hrs (reference value: 0 millimeter); type: functional; settings: read-out: DIZ
[9] = tested on: Bacillus cereus; experiment: Antimicrobial activity against Bacillus cereus DSM 4313 assessed as growth inhibition at 40 ug per disc after 24 to 48 hrs (reference value: 0 millimeter); type: functional; settings: read-out: DIZ
[10] = tested on: Escherichia coli; experiment: Antimicrobial activity against Escherichia coli DSM 8579 assessed as growth inhibition at 20 ug per disc after 24 to 48 hrs (reference value: 0 millimeter); type: functional; settings: read-out: DIZ
[11] = tested on: Bacillus cereus; experiment: Antimicrobial activity against Bacillus cereus DSM 4313 assessed as growth inhibition at 10 ug per disc after 24 to 48 hrs (reference value: 0 millimeter); type: functional; settings: read-out: DIZ
[12] = tested on: Pseudomonas aeruginosa; experiment: Antimicrobial activity against Pseudomonas aeruginosa DSM 50071 assessed as growth inhibition at 10 ug per disc after 24 to 48 hrs (reference value: 0 millimeter); type: functional; settings: read-out: DIZ
[13] = tested on: Staphylococcus aureus; experiment: Antimicrobial activity against Staphylococcus aureus DSM 25923 assessed as growth inhibition at 10 ug per disc after 24 to 48 hrs (reference value: 0 millimeter); type: functional; settings: read-out: DIZ
[14] = tested on: Bacillus cereus; experiment: Antimicrobial activity against Bacillus cereus DSM 4384 assessed as growth inhibition at 10 ug per disc after 24 to 48 hrs (reference value: 0 millimeter); type: functional; settings: read-out: DIZ
[15] = tested on: Bacillus cereus; experiment: Antimicrobial activity against Bacillus cereus DSM 4313 assessed as growth inhibition at 20 ug per disc after 24 to 48 hrs (reference value: 0 millimeter); type: functional; settings: read-out: DIZ
[16] = tested on: Escherichia coli; experiment: Antimicrobial activity against Escherichia coli DSM 8579 assessed as growth inhibition at 10 ug per disc after 24 to 48 hrs (reference value: 0 millimeter); type: functional; settings: read-out: DIZ
[17] = tested on: Bacillus cereus; experiment: Antimicrobial activity against Bacillus cereus DSM 4384 assessed as growth inhibition at 20 ug per disc after 24 to 48 hrs (reference value: 0 millimeter); type: functional; settings: read-out: DIZ
[18] = tested on: Pseudomonas aeruginosa; experiment: Antimicrobial activity against Pseudomonas aeruginosa DSM 50071 assessed as growth inhibition at 20 ug per disc after 24 to 48 hrs (reference value: 0 millimeter); type: functional; settings: read-out: DIZ
[19] = tested on: Staphylococcus aureus; experiment: Antimicrobial activity against Staphylococcus aureus DSM 25923 assessed as growth inhibition at 20 ug per disc after 24 to 48 hrs (reference value: 0 millimeter); type: functional; settings: read-out: DIZ
[20] = tested on: Pseudomonas aeruginosa; experiment: Antimicrobial activity against Pseudomonas aeruginosa DSM 50071 assessed per disc after 24 hrs by resazurin dye-based microtiter-plate assay; type: functional
How it was run: (§1)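 Resazurin microtiter-plate broth dilution. Samples in DMSO were twofold serially diluted in Mueller-Hinton broth with isosensitized broth and resazurin indicator. Bacteria were added to about 5 × 10^5 cfu/mL. Ciprofloxacin served as positive control and DMSO as negative control. Plates were run in triplicate at 37 °C for 24 h. MIC is the lowest concentration […].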

[21] = tested on: Staphylococcus aureus; experiment: Antimicrobial activity against Staphylococcus aureus DSM 25923 assessed per disc after 24 hrs by resazurin dye-based microtiter-plate assay; type: functional; how it was run: as §1
[22] = tested on: Bacillus cereus; experiment: Antimicrobial activity against Bacillus cereus DSM 4313 assessed per disc after 24 hrs by resazurin dye-based microtiter-plate assay; type: functional; how it was run: as §1
[23] = tested on: Escherichia coli; experiment: Antimicrobial activity against Escherichia coli DSM 8579 assessed per disc after 24 hrs by resazurin dye-based microtiter-plate assay; type: functional; how it was run: as §1
[24] = tested on: Bacillus cereus; experiment: Antimicrobial activity against Bacillus cereus DSM 4384 assessed per disc after 24 hrs by resazurin dye-based microtiter-plate assay; type: functional; how it was run: as §1

SMILES	Activity [1]	zone of inhibition at 40 µg/disc [2]	inhibition [3]	Activity [4]	inhibition [5]	zone of inhibition at 40 µg/disc [6]	zone of inhibition at 40 µg/disc [7]	zone of inhibition at 40 µg/disc [8]	zone of inhibition at 40 µg/disc [9]	other results
O=C(/C=C/c1ccc(O)c(O)c1)O[C@@H]1C[C@](O)(C(=O)O)C[C@@H](OC(=O)/C=C/c2ccc(O)c(O)c2)[C@H]1O	Non-Toxic	0 mm	24.2%	Non-Toxic	25.5%	0 mm	8.33 mm	6.67 mm	0 mm	–
C[C@@H]1O[C@@H](Oc2c(-c3ccc(O)cc3)oc3cc(O)cc(O)c3c2=O)[C@H](O)[C@H](O)[C@H]1OC(=O)/C=C/c1ccc(O)cc1	Non-Toxic	9.67 mm	31.8%	Non-Toxic	39.7%	9.67 mm	8.66 mm	10.7 mm	5.33 mm	zone of inhibition at 20 µg/disc [10]: 4.33 mm; zone of inhibition at 10 µg/disc [11]: 2.33 mm; zone of inhibition at 10 µg/disc [12]: 0 mm; zone of inhibition at 10 µg/disc [13]: 5 mm; zone of inhibition at 10 µg/disc [14]: 5 mm; zone of inhibition at 20 µg/disc [15]: 3.33 mm; zone of inhibition at 10 µg/disc [16]: 3 mm; zone of inhibition at 20 µg/disc [17]: 5 mm; zone of inhibition at 20 µg/disc [18]: 0 mm; zone of inhibition at 20 µg/disc [19]: 6.67 mm
COC(=O)CC(O)(CC(=O)O)C(=O)O (stereo not drawn)	Non-Toxic	0 mm	inactive	Non-Toxic	inactive	0 mm	10 mm	10.7 mm	5.67 mm	–
COC(=O)CC(O)(CC(=O)OC)C(=O)OC	Non-Toxic	0 mm	inactive	Non-Toxic	inactive	6.67 mm	11.3 mm	11.3 mm	0 mm	–
C[C@@H]1O[C@@H](Oc2c(-c3cc(O)c(O)c(O)c3)oc3cc(O)cc(O)c3c2=O)[C@H](O)[C@H](O)[C@H]1O	Non-Toxic	0 mm	44.4%	Non-Toxic	34.1%	5 mm	9.67 mm	6.33 mm	0 mm	–
COc1cc(/C=C/C(=O)CC(=O)/C=C/c2ccc(O)c(OC)c2)ccc1O	–	–	21.1%	–	22.9%	–	–	–	–	–
O=C1Cc2ccc(O)c(c2)-c2cc(ccc2O)C[C@@H](O)[C@@H](O)[C@@H](O)[C@H]1O (mixture of isomers)	Non-Toxic	11.3 mm	33.3%	Non-Toxic	14.4%	10 mm	10.3 mm	10.7 mm	10.7 mm	MIC [20]: 10 µg; MIC [21]: 30 µg; MIC [22]: 5 µg; zone of inhibition at 20 µg/disc [10]: 10 mm; zone of inhibition at 10 µg/disc [11]: 5.67 mm; zone of inhibition at 10 µg/disc [12]: 5 mm; zone of inhibition at 10 µg/disc [13]: 6.33 mm; MIC [23]: 10 µg; zone of inhibition at 10 µg/disc [14]: 5.67 mm; zone of inhibition at 20 µg/disc [15]: 9.67 mm; zone of inhibition at 10 µg/disc [16]: 4.67 mm; zone of inhibition at 20 µg/disc [17]: 9.67 mm; zone of inhibition at 20 µg/disc [18]: 8.67 mm; zone of inhibition at 20 µg/disc [19]: 10 mm; MIC [24]: 5 µg
O=C1/C=C/CCc2ccc(O[C@@H]3O[C@H](CO)[C@@H](O)[C@H](O)[C@H]3O)c(c2)-c2cc(ccc2O[C@H]2OC[C@H](O)[C@H](O)[C@H]2O)CC1 (mixture of isomers)	Non-Toxic	0 mm	12.6%	Non-Toxic	18.1%	4.67 mm	10 mm	10 mm	5 mm	–
C[C@@H]1O[C@@H](Oc2c(-c3ccc(O)cc3)oc3cc(O)cc(O)c3c2=O)[C@H](O)[C@H](O)[C@H]1O [AFZELIN]	Non-Toxic	5 mm	5.7%	Non-Toxic	20.1%	4 mm	10 mm	10.3 mm	0 mm	–
O=C(O)CC(O)(CC(=O)O)C(=O)O [CITRIC ACID]	Non-Toxic	0 mm	inactive	Non-Toxic	inactive	9.33 mm	10.7 mm	10.7 mm	10 mm	–
